pIC50, pKd: −log10 of the molar value. Active and inactive are the calls of the source. The calls are words filed in the database; no cut-off is given here.
Experiments:
[1] = Binding affinity to fluorescent labelled LBS2 DNA (unknown origin) by fluorescence polarization assay
How it was run: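 Fixed concentration of His-tagged oligomerization-deficient LANA DBD mutant (aa1008-1146, 200 nM final) was pre-incubated 60 min with compound. Fluorescein-labelled LBS2 (10 nM final) was then added and incubated 90 min. Buffer was 10 mM HEPES, 150 mM NaCl, 0.005% Tween20, 5% DMSO. Polarization was read at ex 485/em 520 nm. Runs were done with and without LANA to exclude DNA or quenching interference. Duplicates, two independent experiments.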

[2] = test system: ORF 73 (Human herpesvirus 8), O40947 [UNDEFINED MUTATION]; experiment: (§1) Inhibition of fluorescent labelled LBS2 DNA binding to human herpesvirus 8 C-terminal His-tagged LANA oligomerization deficient mutant DBD (1008 to 1146 residues) expressed in Escherichia coli BL21 (DE3) at 1 mM preincubated for 60 mins followed by fluorescent labelled LBS2 addition and measured after 90 mins by fluorescence polarization assay relative to control; settings: Human gammaherpesvirus 8
How it was run: (§2)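 Single-concentration FP competition assay (1 mM or 500 µM compound). LANA DBD mutant (200 nM final) pre-incubated with compound for 60 min, then fluorescein-labelled LBS2 (10 nM final) added and incubated 90 min. Buffer was HEPES/NaCl/Tween20 with 5% DMSO. Read at excitation 485 nm, emission 520 nm. Percent inhibition from duplicates in two independent experiments.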

ORF 73 [3] = target: T1, ORF 73 (Human herpesvirus 8, UniProt O40947); experiment: as §1, with “(DE3)” for “(DE3) at 1 mM”, “assay” for “assay relative to control”; design: species or system Human gammaherpesvirus 8; settings: for pIC50: read-out: IC50
How it was run: (§3)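 FP competition assay. His-tagged LANA DBD mutant (200 nM final) pre-incubated with serially varied compound for 60 min. Fluorescein-labelled LBS1, LBS2 or LBS3 (10 nM final) then added and incubated 90 min. Buffer was 10 mM HEPES, 150 mM NaCl, 0.005% Tween20 with 5% DMSO. Read at excitation 485 nm, emission 520 nm. Duplicates in two independent experiments. Runs without LANA checked for interference. IC50 derived from dose-response.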

[4] = test system: ORF 73 (Human herpesvirus 8), O40947 [UNDEFINED MUTATION]; experiment: (§4) Inhibition of 5'-Dy682-labelled LBS1/LBS2 DNA binding to human herpesvirus 8 C-terminal His-tagged LANA oligomerization deficient mutant DBD (1008 to 1146 residues) expressed in Escherichia coli BL21 (DE3) at 500 uM preincubated for 1 hr followed by 5'-Dy682-labelled LBS1 DNA addition and measured after 30 mins by electrophoretic mobility shift assay; settings: Human gammaherpesvirus 8
How it was run: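 Native-gel EMSA with a longer Dy-682-labelled probe carrying both LBS1 and LBS2 (20 nM). LANA DBD mutant (200 nM) pre-incubated with compound (500 µM) for 1 h at RT in the dark. Buffer was Tris-HCl pH 7.5 with KCl, MgCl2, DTT, EDTA, glycerol, Tween20, BSA and poly(dI-dC). Band intensities normalised to percent inhibition. Run in duplicate; GST served as control.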

ORF 73 [5] = target: T1, ORF 73; experiment: (§5) Inhibition of fluorescent labelled LBS1 DNA binding to human herpesvirus 8 C-terminal His-tagged LANA oligomerization deficient mutant DBD (1008 to 1146 residues) expressed in Escherichia coli BL21 (DE3) preincubated for 60 mins followed by fluorescent labelled LBS2 addition and measured after 90 mins by fluorescence polarization assay; design: species or system Human gammaherpesvirus 8; how it was run: as §3
[6] = test system: ORF 73 (Human herpesvirus 8), O40947 [UNDEFINED MUTATION]; experiment: as §4, with “LBS1” for “LBS1/LBS2”; settings: Human gammaherpesvirus 8
How it was run: (§6)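 Native-gel EMSA. LANA DBD mutant (200 nM final) pre-incubated with compound for 1 h at RT in the dark, then Dy-682-labelled LBS1 probe (20 nM) added. Complex and free-probe band intensities normalised to 0–100% inhibition. Run in duplicate; purified GST served as control.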

ORF 73 [7] = target: T1, ORF 73; experiment: as §5, with “LBS3” for “LBS1”; design: species or system Human gammaherpesvirus 8; how it was run: as §3
[8] = test system: ORF 73 (Human herpesvirus 8), O40947 [UNDEFINED MUTATION]; experiment: as §1, with “500 uM” for “1 mM”; settings: Human gammaherpesvirus 8; how it was run: as §2
Human gammaherpesvirus 8 [9] = experiment: Binding affinity to wild-type human herpesvirus 8 GST-tagged LANA C-terminal domain (934 to 1162 residues) assessed as change in melting temperature at 500 uM by differential scanning fluorimetry
How it was run: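 Thermal shift (DSF) used wild-type LANA C-terminal domain (aa934-1162) at 20 µM final and compound at 500 µM final. Buffer was 10 mM PBS pH 7.4, 5% DMSO, 0.05% Tween20. Melting was run in a real-time PCR instrument, and the change in denaturation temperature (TM) was recorded.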

Human gammaherpesvirus 8 [10] = experiment: Binding affinity to wild-type human herpesvirus 8 His-tagged LANA C-terminal domain (934 to 1162 residues) at 500 uM by surface plasmon resonance analysis
[11] = Inhibition of 5'-Dy682-labelled LBS1 DNA binding to GST-tagged LANA C-terminal domain (934 to 1162 residues) preincubated for 1 hr followed by 5'-Dy682-labelled LBS1 DNA addition and measured after 30 mins by electrophoretic mobility shift assay; design: species or system Human gammaherpesvirus 8
How it was run: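 Dose-dependent native-gel EMSA used Dy-682-labelled LBS1 probe with wild-type LANA CTD (aa934-1162). Protein was incubated with compound for 1 h at RT in the dark. IC50 was calculated from band intensities.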

ORF 73 [12] = target: T1, ORF 73; experiment: as §4, with “LBS1” for “LBS1/LBS2”, “(DE3)” for “(DE3) at 500 uM”; design: species or system Human gammaherpesvirus 8; how it was run: as §6
[13] = test system: ORF 73 (Human herpesvirus 8), O40947 [UNDEFINED MUTATION]; experiment: Binding affinity to human herpesvirus 8 C-terminal His-tagged LANA oligomerization deficient mutant DBD (1008 to 1146 residues) expressed in Escherichia coli BL21 (DE3) at 1 mM by STD-NMR analysis; settings: Human gammaherpesvirus 8
How it was run: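 STD NMR at 298 K, 500 MHz. Ligand at 1 mM final (40-fold excess) over LANA DBD mutant at 25 µM final. On-resonance irradiation at 0 ppm, off-resonance at -40 ppm. STD effect (I/I0) calculated per ligand proton. A free-compound control spectrum was recorded to check for artefacts.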

ORF 73 [14] = target: T1, ORF 73; experiment: Binding affinity to human herpesvirus human herpesvirus 8 C-terminal His-tagged LANA oligomerization deficient mutant DBD (1008 to 1146 residues) expressed in Escherichia coli BL21 (DE3) by microscale thermophoresis assay; design: species or system Human gammaherpesvirus 8
How it was run: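 His-tagged LANA DBD mutant labelled with a RED-tris NTA His-tag dye, used at 50 nM. Ligand titrated in a dose-response series starting at 1 mM. Buffer was 10 mM HEPES, 150 mM NaCl, 2 mM DTT, 0.005% Tween20 with 5% DMSO. KD derived from thermophoresis.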

## O=C(O)c1ccc(-n2ccnn2)cc1
[1]
  Activity: inactive
[2]
  inhibition: 35%

## O=C(O)c1ccc(-n2cc(-c3cccc(NCC4CCCCC4)c3)nn2)cc1
[1]
  Activity: inactive
ORF 73 [3]
  IC50: Not Active

## O=[N+]([O-])c1ccc(-n2ccnc2)cc1
[1]
  Activity: inactive
[2]
  inhibition: 22%

## O=C(O)c1ccccc1-n1ccnc1
[2]
  inhibition: 50%
ORF 73 [3]
  pIC50: 3.48

## O=C(O)c1ccc(-n2cc(C3(O)CCCC3)nn2)cc1
[4]
  inhibition: inactive
ORF 73 [5]
  pIC50: 3.98
[1]
  Activity: inactive
ORF 73 [3]
  pIC50: 3.80
[6]
  inhibition: inactive
ORF 73 [7]
  pIC50: 4.41

## O=C(O)c1ccc(-n2cc(-c3cccc(NCCN4CCOCC4)c3)nn2)cc1
[1]
  Activity: inactive
ORF 73 [3]
  IC50: Not Active

## O=C(O)c1cccc(-n2cc(-c3ccccc3)nn2)c1
[1]
  Activity: inactive
[2]
  inhibition: 43%

## COc1ccccc1-n1ccnc1
[1]
  Activity: inactive
[2]
  inhibition: 15%

## COc1ccc(-c2cn(-c3ccc(C(=O)O)cc3)nn2)cc1
[1]
  Activity: inactive
[8]
  inhibition: 20%

## Nc1ccccc1-n1ccnc1
[1]
  Activity: inactive
Human gammaherpesvirus 8 [9]
  ΔTm: -1.8 °C
[2]
  inhibition: 25%
Human gammaherpesvirus 8 [10]
  Activity: 15.7 RU

## COC(=O)c1cn(-c2ccc(C(=O)O)cc2)nn1
[1]
  Activity: inactive
ORF 73 [3]
  pIC50: 3.79

## Nc1ccc(-n2cc(-c3ccc(C(=O)O)cc3)nn2)cc1
[1]
  Activity: inactive
ORF 73 [3]
  pIC50: 4.72

## Cc1cn(-c2ccccc2N)cn1
[1]
  Activity: inactive
[2]
  inhibition: 91%

## COCc1cn(-c2ccc(C(=O)OC)cc2)nn1
[1]
  Activity: inactive
ORF 73 [3]
  pIC50: 3.63

## O=C(O)c1ccc(-n2cc(-c3ccccc3)nn2)cc1
[1]
  Activity: inactive
ORF 73 [3]
  pIC50: 3.63

## Oc1ccccc1-n1ccnc1
[1]
  Activity: inactive
[2]
  inhibition: 51%

## O=C(O)c1ccc(-n2cc(-c3cccc(NCCc4ccccc4)c3)nn2)cc1
[1]
  Activity: inactive
ORF 73 [3]
  IC50: Not Active

## O=C(O)c1ccccc1-n1ccnn1
[1]
  Activity: inactive
[2]
  inhibition: 12%

## O=C(O)c1ccc(-c2cn(-c3cccnc3)nn2)cc1
[4]
  inhibition: Active
[11]
  pIC50: 3.36
ORF 73 [5]
  pIC50: 4.70
[1]
  Activity: inactive
ORF 73 [12]
  pIC50: 3.37
[13]
  Activity: Active
ORF 73 [14]
  pKd: 4.64
ORF 73 [3]
  pIC50: 4.77
[6]
  inhibition: Active
ORF 73 [7]
  pIC50: 4.72

## O=C(O)c1ccc(-n2ccnc2)cc1
[1]
  Activity: inactive
[2]
  inhibition: 13%

## COC(=O)c1ccc(-n2cc(CO)nn2)cc1
[1]
  Activity: inactive
ORF 73 [3]
  pIC50: 4.08

## COCc1cn(-c2ccc(C(=O)O)cc2)nn1
[1]
  Activity: inactive
ORF 73 [3]
  pIC50: 3.68

## Nc1ccc(-c2cn(-c3ccc(C(=O)O)cc3)nn2)cc1
[4]
  inhibition: Active
ORF 73 [5]
  pIC50: 4.72
[1]
  Activity: inactive
ORF 73 [3]
  pIC50: 4.85
[6]
  inhibition: Active
ORF 73 [7]
  pIC50: 4.92

## Nc1cccc(-c2cn(-c3ccccc3)nn2)c1
[1]
  Activity: inactive
ORF 73 [3]
  IC50: Not Active

## NCc1cn(-c2ccc(C(=O)O)cc2)nn1
[1]
  Activity: inactive
ORF 73 [3]
  pIC50: 4.52

## Nc1ccccc1-n1cc(-c2ccc(C(=O)O)cc2)nn1
[4]
  inhibition: Active
ORF 73 [5]
  pIC50: 4.60
[1]
  Activity: inactive
ORF 73 [3]
  pIC50: 4.74
[6]
  inhibition: Active
ORF 73 [7]
  pIC50: 4.59

## O=[N+]([O-])c1ccccc1-n1ccnc1
[1]
  Activity: inactive
[2]
  inhibition: 74%

## Nc1ccccc1-n1cnc(Br)c1
[1]
  Activity: inactive
[2]
  inhibition: 13%

## O=C(O)c1ccccc1-n1cc(-c2ccccc2)nn1
[1]
  Activity: inactive
[2]
  inhibition: 13%

## O=C(O)c1ccc(-c2cn(-c3ccc(O)cc3)nn2)cc1
[1]
  Activity: inactive
ORF 73 [3]
  pIC50: 4.28

## Nc1ccccc1-n1cnc2ccccc21
[1]
  Activity: inactive
[2]
  inhibition: 32%

## O=C(O)c1ccc(-n2cc(CO)nn2)cc1
[1]
  Activity: inactive
ORF 73 [3]
  pIC50: 4.10

## O=C(O)c1ccc(-n2cc(C3CC3)nn2)cc1
[1]
  Activity: inactive
ORF 73 [3]
  pIC50: 3.16

## O=[N+]([O-])c1cccc(-n2ccnc2)c1
[1]
  Activity: inactive
[2]
  inhibition: 21%

## O=C(O)c1ccc(-n2cc(-c3ccccc3NCC3CCCCC3)nn2)cc1
[1]
  Activity: inactive
ORF 73 [3]
  IC50: Not Active

## O=C(O)c1cccc(-n2ccnn2)c1
[1]
  Activity: inactive
[2]
  inhibition: 98%

## O=C(O)c1cccc(-n2ccnc2)c1
[1]
  Activity: inactive
[2]
  inhibition: 19%

## CC(=O)OCc1cn(-c2ccc(C(=O)O)cc2)nn1
[1]
  Activity: inactive
ORF 73 [3]
  IC50: Not Active

## Nc1cccc(-n2ccnc2)c1
[1]
  Activity: inactive
[2]
  inhibition: inactive

## O=C(O)c1ccc(-n2cc(-c3ccc(NCC4CCCCC4)cc3)nn2)cc1
[1]
  Activity: inactive
ORF 73 [3]
  IC50: Not Active

## O=C(O)c1ccc(-n2cc(-c3ccc(CO)cc3)nn2)cc1
[1]
  Activity: inactive
ORF 73 [3]
  pIC50: 4.57

## Nc1cccc(-c2cn(-c3ccc(C(=O)O)cc3)nn2)c1
[4]
  inhibition: inactive
ORF 73 [5]
  pIC50: 3.87
[1]
  Activity: inactive
ORF 73 [3]
  pIC50: 3.96
[6]
  inhibition: inactive
ORF 73 [7]
  pIC50: 3.97

## Nc1ccc(-n2ccnc2)cc1
[1]
  Activity: inactive
[2]
  inhibition: inactive

## CC(=O)Nc1ccccc1-n1ccnc1
[1]
  Activity: inactive
[2]
  inhibition: 32%

## Nc1ccccc1-c1cn(-c2ccc(C(=O)O)cc2)nn1
[4]
  inhibition: Active
ORF 73 [5]
  pIC50: 4.60
[1]
  Activity: inactive
ORF 73 [3]
  pIC50: 4.55
[6]
  inhibition: Active
ORF 73 [7]
  pIC50: 4.59

Source: ChEMBL document CHEMBL4385596, “Fragment-Based Discovery of a Qualified Hit Targeting the Latency-Associated Nuclear Antigen of the Oncogenic Kaposi's Sarcoma-Associated Herpesvirus/Human Herpesvirus 8” (J Med Chem, 2019)
